From article PMC12988600 (AAPS PharmSciTech, 2019)
Converted amounts (≈) assume the structure as drawn.

Columns and labels:
[1] = test system: ERL-resistant HCC827 cells; experiment: In vitro cytotoxicity, crystal violet; assay type: cell-based; details: 48 h
[2] = human; cited from earlier work
[3] = Saturation solubility of ERL batches in water; assay type: physicochemical
[4] = In vitro dissolution, USP apparatus II; assay type: physicochemical; details: within 5 min
Outline: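 USP II paddle dissolution at 37 ± 0.5°C and 75 rpm in 500 ml of 0.1 N HCl, FaSSIF or FeSSIF. Plain drug or liquisolid formulation was added at 50 mg drug-equivalent. Aliquots were taken at […], with the medium replaced each time. Samples were centrifuged at 10,000 rpm for 10 min and the supernatant was quantified by HPLC-DAD at 246 nm.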

[5] = test system: HCC 827/ERL cells; experiment: Annexin V-FITC apoptosis assay, flow cytometry; assay type: cell-based; details: HCC827/ERL cells, 48 h, VA 0.5 mM where present

solubility at 24 h [3] | % drug dissolved ([4]; FaSSIF) | % drug dissolved ([4]; FeSSIF) | SMILES | % cell killing ([1]; 25 μM (highest concentration)) | Absorbed after oral administration [2] | Cell killing ([1]; 0.5 mM) | Apoptotic cells [5]
0.7 µg/mL (≈ 1.78 µM) | 1.1% | 13% | C#Cc1cccc(Nc2ncnc3cc(OCCOC)c(OCCOC)cc23)c1 [ERL, Erlotinib] | < 15% | about 60% |  | 
 |  |  | CCCC(CCC)C(=O)O [VA, 2-propylpentanoic acid] |  |  | did not show significant cell killing | poor apoptotic effect
